Reference: ChEMBL document CHEMBL4513216, “Probing the Open Global Health Chemical Diversity Library for Multistage-Active Starting Points for Next-Generation Antimalarials” (ACS Infect Dis, 2020)

Experiment: Toxicity liver stage against HepG2, at 10uM
Format: cell-based
Set-up: test concentration 10 uM, cell line HepG2-A16-CD81EGFP
Conditions: human, HepG2-A16-CD81EGFP cells; read-out: INHIBITION
In short: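 Uninfected HepG2-A16-CD81EGFP cells, 3 × 10^3 per well, 1536-well, plated on prespotted compound at 10 μM final, parasite-free screening media added to match infected plates; puromycin 10 μM positive, DMSO 0.5% negative; run in parallel with 48 h PbLuc assay at 37 °C, 5% CO2; viability by CellTiter-Glo luminescence, normalized to controls.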

Row | Compound | cytotoxicity at 10 µM [%]
1 | CC(C)CN1C[C@H]2CCN(Cc3cccnc3)CC[C@H]2S1(=O)=O | -1.8
2 | Cn1nnc2c1C(COCC1CC1)CN(C(=O)Cc1ccsc1)C2 (centres undefined) | -0.11
3 | CN(C)c1nccc(C2CN(C(=O)CO)C2)n1 | -10.6
4 | CC(=O)N[C@@H]1C[C@H](Cc2ccccc2)O[C@H](c2ccc(C(=O)O)cc2)C1 | 2.76
5 | COCCOCC(=O)Nc1ccc(Br)cc1F | -10.5
6 | O=C(c1ccco1)N1CCC2(CCC(=O)N2Cc2ccccc2)CC1 | 7.59
7 | COc1ccccc1CC1CCCN(CC(=O)N2CCOCC2)C1 (centres undefined) | 7.87
8 | CC(C)Oc1ccc(C(O)CNCc2ccccc2C(F)(F)F)cc1 (centres undefined) | -1.71
9 | CN(CCc1ccccn1)C(=O)C(O)c1cc(Cl)cc(Cl)c1 (centres undefined) | -5.68
10 | O=C(C1CC=CC1)N1CCc2c(COCc3ccncc3)cncc2C1 | -7.79
11 | COc1ccc(CN(Cc2cnn(C)c2)CC(C)C)cn1 | -18.4
12 | CCCS(=O)(=O)N1C[C@@H]2C[C@H](C(=O)N(C)C)[C@H](C1)O2 | -74
13 | O=C(CN1CCNCC1)N1CC[C@@H](c2ccc3ccccc3c2)[C@H](O)C1 | -8.9
14 | Cc1nc(CN2CCCC2c2ccsc2)nc2ccccc12 (centres undefined) | 0.89
15 | CCOc1ccc2[nH]c(=O)c(CN3CCCCC3C)cc2c1 (centres undefined) | -0.895
16 | Cn1ccnc1CN1CCCN(C(=O)c2ccc3cc[nH]c3c2)CC1 | -6.44
17 | CCn1nnc2c1C(COC)CN(Cc1ccco1)C2 (centres undefined) | 0.73
18 | CC(=O)c1cccc(NCC(=O)NC(N)=O)c1 | 2.54
19 | COc1ccccc1CN1CC[C@H]2C[C@H](C(=O)N3CCCC3)O[C@H]2C1 | -2.24
20 | CS(=O)(=O)N1CCOCC2(CN(Cc3ccc(F)cc3)CCO2)C1 (centres undefined) | 1.42
21 | N#Cc1cn(CCCN2CCc3ccccc32)c(=O)[nH]c1=O | 6.48
22 | COc1ccc(-c2cc3nc(CCNC(=O)C4CC4)nn3cn2)cc1 | 8.38
23 | Cc1ccc(N2CCCC(NCC3=Cc4ccccc4OC3)C2)nn1 (centres undefined) | -10.2
24 | COc1ccc(CNC(=O)NCC(=O)NC2CC2)c(C(F)(F)F)c1 | 6.41
25 | CCc1ncc2c(n1)CN(Cc1nc3c(F)cccc3[nH]1)CC2 | 19
26 | CN(C)C(=O)N1CCN(c2cc(N3CCCC3CO)ncn2)CC1 (centres undefined) | -1.81
27 | CN1CCN(C(=O)[C@@H]2C[C@@H]3CCN(c4cccc(F)c4)C[C@H]3O2)CC1 | -6.22

Row | Compound | cytotoxicity at 10 µM [%]
28 | Cn1nnc2c1CCN(CC1CC1)C2COCc1ccccc1 (centres undefined) | 6.74
29 | COCCN1CCO[C@H]2CN(C(=O)c3ccncc3F)C[C@H]21 | -141
30 | O=C1CN(Cc2cnc3c(-c4ccccc4)cnn3c2)CCCN1 | 3.32
31 | Cc1ccc(-c2nnc(CN3CCOC(Cn4cccn4)C3)o2)cc1 (centres undefined) | -8.06
32 | CCn1ccnc1CN1CCCN(C(=O)c2cc(Cl)c[nH]2)CC1 | -9.6
33 | Cc1nc(CCC(N)=O)cc(C2CCNCC2)n1 | -15.1
34 | Cc1cc(C(=O)N2CCN(C(=O)CC(C)C)[C@@H]3CS(=O)(=O)C[C@@H]32)no1 | -5.45
35 | Cc1ccc(CC(=O)NC(C)C(=O)N2CCS(=O)(=O)CC2)cc1 (centres undefined) | 1.73
36 | CC(C)Oc1cc(N2CCN(Cc3ccsc3)C(CCO)C2)nc(N)n1 (centres undefined) | -6.35
37 | CCOC(=O)CCn1cnc2onc(-c3ccc(OC)cc3)c2c1=O | 18.8
38 | CC(C)NC(=O)c1ccc2c(c1)C(c1nc[nH]n1)CN2S(C)(=O)=O (centres undefined) | -132
39 | COCCC(=O)Nc1cc(CC(C)(C)C)n[nH]1 | 3.97
40 | COc1cc(C(=O)NS(=O)(=O)c2cccc(C#N)c2)ccc1C | -9.29
41 | CO[C@@H]1CN(c2ccccc2)S(=O)(=O)[C@@]12CCN(Cc1ccccc1)C2 | 3.51
42 | OCC1CCCCN1CCn1ccnc1-c1nc2ccccc2[nH]1 (centres undefined) | 8.89
43 | COc1cccc(CC(C)NC(=O)NCCNC(C)=O)c1 (centres undefined) | 7.89
44 | CN(Cc1ccncn1)C(=O)CCC(=O)NC1CCCC1 | -1.01
45 | Cn1ccnc1SCC(=O)NCc1ccc2c(c1)CCC(=O)N2 | 7.66
46 | c1nc(N2CCOC(Cn3cncn3)C2)c2cc[nH]c2n1 (centres undefined) | -7.97
47 | CNS(=O)(=O)c1cccc(C(C)NCc2ccccc2OC)c1 (centres undefined) | -2.59
48 | Cc1nc(CN2CCC3(CCCN(C(=O)c4cnccn4)C3)C2)cs1 (centres undefined) | -147
49 | c1cc(NCc2cscn2)cc(OCCN2CCCCC2)c1 | -20.7
50 | Cc1ncc(CN2CCC(c3ccnn3C)CC2)n1-c1ccccc1 | 19.1
51 | Fc1ccc(-c2noc3c2CN(CC2CC2)CC3)cc1F | -6.39
52 | c1csc(CN2CCOCC3(CCN(C4CCOCC4)C3)C2)c1 (centres undefined) | -0.608
53 | CCc1nc(CN2CCCN(CC(=O)N3CCOCC3)CC2)no1 | -10.2
54 | COCCN1C(=O)[C@]2(CC[C@@H]3CN(Cc4ccccc4F)C[C@@H]32)N=C1C | -0.0957

Row | Compound | cytotoxicity at 10 µM [%]
55 | CCn1cnnc1CNC(=O)NC(C)C(C)C (centres undefined) | -6.15
56 | Cc1noc(C)c1CN1CCC[C@]2(C[C@@H](Oc3ccccn3)CO2)C1 | -67.1
57 | CC(C)C(C)N(Cc1ccccn1)Cc1ccco1 (centres undefined) | -1.99
58 | CC1CCN(c2nc3cn(Cc4cccc(F)c4)c(=O)c-3c[nH]2)CC1 | 4.52
59 | O=C(C1CCOCC1)N1C[C@@H]2C[C@@H](c3nc(C4CC4)cs3)O[C@@H]2C1 | -10.1
60 | Cc1nn(C)c(C)c1CN(C)c1nc(C2CC2)nc2c(C)nn(C)c12 | 3.98
61 | CC(C)(CNc1ccc(S(=O)(=O)C(F)F)cc1)N1CCOCC1 | 26.7
62 | CS(=O)(=O)NC[C@]12COC[C@H]1CN(C(=O)C1CC=CC1)C2 | -105
63 | Cc1nc(C2(O)CCCNCC2)sc1CCOc1ccc(F)cc1 (centres undefined) | -15.8
64 | CSCCCN1C[C@H](NC(=O)c2cc(C3CC3)on2)[C@@H](C2CC2)C1 | 2.72
65 | O=C(N[C@@H]1CCN(Cc2ccc(F)cc2F)C[C@H]1O)c1cccnc1 | -10.4
66 | Cc1nc(C)n(CC2CCCN2Cc2cn3ccccc3c2C#N)n1 (centres undefined) | 2.8
67 | Cc1noc(CNC(=O)CN(C)c2nc3c(F)cccc3s2)n1 | 3.76
68 | CC(C)NC(=O)N1CCOC2(CCCN(c3cccc(C#N)c3)C2)C1 (centres undefined) | 11.8
69 | Cc1nc(C)n(CC2CCCN(CC(=O)Nc3nncs3)C2)n1 (centres undefined) | -3.79
70 | O=C(CCc1cccnc1)N1CCCCC1c1ccn2ccnc2n1 (centres undefined) | -4.28
71 | O=C(CCN1CCCC1c1cccs1)N1CCc2sccc2C1 (centres undefined) | -0.636
72 | CC(=O)N1CCCC1c1ccc(CN2CCOCC2)cn1 (centres undefined) | 5.83
73 | O=C(NC[C@H]1OC[C@@H](NC2CCCC2)[C@@H]1O)C1CCCC1 | -2.15
74 | CN(C)CCO[C@H]1CN(Cc2ccc3c(c2)OCO3)[C@@H]2COC[C@H]12 | -5.5
75 | CC(C)CCNC(=O)C1CCN(c2ccc3nnc(C(C)C)n3n2)CC1 | 1.68
76 | CCN1CCN(S(=O)(=O)N2CCCCCC2)[C@H]2CS(=O)(=O)C[C@H]21 | 1.58
77 | Cc1noc(C)c1C(=O)N1CCCC(c2c(C)c(=O)nc3n2CCC3)C1 (centres undefined) | -21.1
78 | CN1CC(C(=O)NC2(c3cccc(F)c3)CCOCC2)CC1=O (centres undefined) | 15.6
79 | c1ccc2c(N3CCCC3Cn3cccn3)ncnc2c1 (centres undefined) | 7.94
